Measured values published in ChEMBL document CHEMBL1130160 (J Med Chem, 1997).

What was measured:
Rattus norvegicus [1] = assay: Dose required to reduce serum cholesterol by 50% relative to OVX controls was determined (in vivo); assay type: functional
Method in brief: (§1)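 OVX Sprague–Dawley rats (75 days old), 5–6 per group, dosed once daily by oral gavage for 4 consecutive days, starting 14 days after ovariectomy. Vehicle was 20% β-hydroxycyclodextrin at 1 mL/kg, or 1.5% carboxymethylcellulose in some cases. Rats were fasted after the last dose and bled by cardiac puncture next morning.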

Rattus norvegicus [2] = assay: Percent decrease in serum cholesterol relative to OVX control at 1.0 mg/kg in rats; assay type: functional; method in brief: as §1
Rattus norvegicus [3] = assay: Minimum effective dose at which significant increase in uterine eosinophil peroxidase (EPO) activity in rat was determined (in vivo); assay type: functional; settings: read-out: MED
Rattus norvegicus [4] = assay: Minimum effective dose at which significant increase in uterine weight/body weight in rat was determined (in vivo); assay type: functional; settings: read-out: MED
Method in brief: (§2)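 In 75-day OVX Sprague–Dawley rats dosed orally for 4 days, beginning 2 weeks post-ovariectomy with 5–6 rats per group, whole uteri were weighed the morning after fasting. MED is the lowest dose giving a significant (p≤0.05) rise in uterine weight/body weight, expressed as % increase over OVX controls ±SE.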

Estrogen receptor = Estrogen receptor (Homo sapiens, UniProt Q92731+P03372); settings: mcf7
Rattus norvegicus [5] = assay: Percent decrease in serum cholesterol relative to OVX control at 0.1 mg/kg in rats; assay type: functional; method in brief: as §1
Rattus norvegicus [6] = assay: Percent decrease in serum cholesterol relative to OVX control at 10 mg/kg in rat was determined (in vivo); assay type: functional; method in brief: as §1
Rattus norvegicus [7] = assay: Minimum effective dose at which significant increase in uterine weight/body weight in rat was determined (in vivo); expressed as % increase relative to ovariectomized (OVX) controls; assay type: functional; method in brief: as §2
Rattus norvegicus [8] = assay: Percent decrease in serum cholesterol relative to OVX control at 0.1 mg/kg in rat was determined (in vivo); assay type: functional; method in brief: as §1
Rattus norvegicus [9] = assay: Percent decrease in serum cholesterol relative to OVX control at 1 mg/kg in rat; assay type: functional; method in brief: as §1
Rattus norvegicus [10] = assay: Eosinophil peroxidase activity expressed as Vmax was determined in rat (in vivo) Eosinophil peroxidase activity expressed as Vmax was determined in rat (in vivo); assay type: functional; set-up: unit not given here

## O=C(c1ccc(OCCN2CCCCC2)cc1)c1c(-c2cccs2)sc2cc(O)ccc12
Rattus norvegicus [1]
  ED50: 11 mg/kg
Rattus norvegicus [2]
  Decrease: -0.9%
Rattus norvegicus [3]
  minimal effective dose: > 10 mg/kg
Rattus norvegicus [4]
  minimal effective dose: 1 mg/kg
Estrogen receptor
  IC50: 20 nM

## O=C(c1ccc(OCCN2CCCCC2)cc1)c1c(-c2ccsc2)sc2cc(O)ccc12
Rattus norvegicus [1]
  ED50: > 10 mg/kg
Rattus norvegicus [5]
  Decrease: 0.6%
Rattus norvegicus [6]
  Decrease: 31.8%
Rattus norvegicus [3]
  minimal effective dose: > 10 mg/kg
Rattus norvegicus [4]
  minimal effective dose: 10 mg/kg
Estrogen receptor
  IC50: 10 nM

## NC(=O)c1ccc2c(C(=O)c3ccc(OCCN4CCCCC4)cc3)c(-c3ccc(O)cc3)sc2c1
Rattus norvegicus [2]
  Decrease: -14.9%
Rattus norvegicus [3]
  minimal effective dose: > 10 mg/kg
Rattus norvegicus [4]
  minimal effective dose: 10 mg/kg
Rattus norvegicus [7]
  Increase: 30.7%
Estrogen receptor
  IC50: 1000 nM

## CCCCc1ccc(-c2sc3cc(O)ccc3c2C(=O)c2ccc(OCCN3CCCCC3)cc2)cc1
Rattus norvegicus [1]
  ED50: 2.3 mg/kg
Rattus norvegicus [8]
  Decrease: 21.3%
Rattus norvegicus [9]
  Decrease: 14.5%
Rattus norvegicus [6]
  Decrease: 72%
Rattus norvegicus [3]
  minimal effective dose: 10 mg/kg
Rattus norvegicus [4]
  minimal effective dose: > 10 mg/kg
Rattus norvegicus [10]
  Eosinophil peroxidase activity (Vmax): 20.8
Estrogen receptor
  IC50: 10 nM

## O=C(c1ccc(OCCN2CCCCC2)cc1)c1c(C2CCCCC2)sc2cc(O)ccc12
Rattus norvegicus [1]
  ED50: 2.1 mg/kg
Rattus norvegicus [5]
  Decrease: -0.1%
Rattus norvegicus [2]
  Decrease: 52.9%
Rattus norvegicus [6]
  Decrease: 61.7%
Rattus norvegicus [3]
  minimal effective dose: > 10 mg/kg
Rattus norvegicus [4]
  minimal effective dose: 1 mg/kg
Rattus norvegicus [7]
  Increase: 30.2%

## CC(C)c1sc2cc(O)ccc2c1C(=O)c1ccc(OCCN2CCCCC2)cc1
Rattus norvegicus [1]
  ED50: > 10 mg/kg
Rattus norvegicus [5]
  Decrease: 12.4%
Rattus norvegicus [2]
  Decrease: 30.5%
Rattus norvegicus [6]
  Decrease: 35%
Rattus norvegicus [3]
  minimal effective dose: > 10 mg/kg
Rattus norvegicus [4]
  minimal effective dose: > 10 mg/kg

## Cc1cc(-c2sc3cc(O)ccc3c2C(=O)c2ccc(OCCN3CCCCC3)cc2)cc(C)c1O
Rattus norvegicus [1]
  ED50: 1.8 mg/kg
Rattus norvegicus [8]
  Decrease: 23.1%
Rattus norvegicus [9]
  Decrease: 40.2%
Rattus norvegicus [6]
  Decrease: 69.1%
Rattus norvegicus [3]
  minimal effective dose: 1 mg/kg
Rattus norvegicus [4]
  minimal effective dose: 1 mg/kg
Rattus norvegicus [10]
  Eosinophil peroxidase activity (Vmax): 40.8
Rattus norvegicus [7]
  Increase: 33.8%
Estrogen receptor
  IC50: 100 nM

## Cc1ccc(-c2sc3cc(O)ccc3c2C(=O)c2ccc(OCCN3CCCCC3)cc2)cc1.Cl
Rattus norvegicus [1]
  ED50: 2.9 mg/kg
Rattus norvegicus [8]
  Decrease: 12.2%
Rattus norvegicus [9]
  Decrease: 26.5%
Rattus norvegicus [6]
  Decrease: 69.1%
Rattus norvegicus [3]
  minimal effective dose: > 10 mg/kg
Rattus norvegicus [4]
  minimal effective dose: 1 mg/kg
Rattus norvegicus [7]
  Increase: 34.6%
Estrogen receptor
  IC50: 50 nM

## C=Cc1ccc(-c2sc3cc(O)ccc3c2C(=O)c2ccc(OCCN3CCCCC3)cc2)cc1
Rattus norvegicus [1]
  ED50: 10 mg/kg
Rattus norvegicus [8]
  Decrease: -7%
Rattus norvegicus [9]
  Decrease: 41.5%
Rattus norvegicus [6]
  Decrease: 49.7%
Rattus norvegicus [3]
  minimal effective dose: 1 mg/kg
Rattus norvegicus [4]
  minimal effective dose: 0.1 mg/kg
Rattus norvegicus [10]
  Eosinophil peroxidase activity (Vmax): 48
Rattus norvegicus [7]
  Increase: 26.9%

## CCSCc1ccc(-c2sc3cc(O)ccc3c2C(=O)c2ccc(OCCN3CCCCC3)cc2)cc1
Rattus norvegicus [1]
  ED50: 2.5 mg/kg
Rattus norvegicus [8]
  Decrease: 21.7%
Rattus norvegicus [9]
  Decrease: 40.1%
Rattus norvegicus [6]
  Decrease: 63%
Rattus norvegicus [3]
  minimal effective dose: 1 mg/kg
Rattus norvegicus [4]
  minimal effective dose: 1 mg/kg
Rattus norvegicus [10]
  Eosinophil peroxidase activity (Vmax): 36.9
Rattus norvegicus [7]
  Increase: 30.5%
Estrogen receptor
  IC50: 100 nM

## O=C(c1ccc(OCCN2CCCCC2)cc1)c1c(-c2ccncc2)sc2cc(O)ccc12
Rattus norvegicus [1]
  ED50: 14.6 mg/kg
Rattus norvegicus [5]
  Decrease: 7.2%
Rattus norvegicus [2]
  Decrease: 24%
Rattus norvegicus [6]
  Decrease: 47.6%
Rattus norvegicus [3]
  minimal effective dose: > 10 mg/kg
Rattus norvegicus [4]
  minimal effective dose: 1 mg/kg
Rattus norvegicus [7]
  Increase: 33.3%
Estrogen receptor
  IC50: 100 nM

## O=C(c1ccc(OCCN2CCCCC2)cc1)c1c(C2CCCC2)sc2cc(O)ccc12
Rattus norvegicus [1]
  ED50: 1.2 mg/kg
Rattus norvegicus [5]
  Decrease: 18.4%
Rattus norvegicus [2]
  Decrease: 55.6%
Rattus norvegicus [6]
  Decrease: 69.6%
Rattus norvegicus [3]
  minimal effective dose: > 10 mg/kg
Rattus norvegicus [4]
  minimal effective dose: > 10 mg/kg

## COc1ccc2c(C(=O)c3ccc(OCCN4CCCCC4)cc3)c(-c3ccc(O)cc3)sc2c1
Rattus norvegicus [1]
  ED50: < 0.1 mg/kg
Rattus norvegicus [8]
  Decrease: 54.8%
Rattus norvegicus [9]
  Decrease: 64.5%
Rattus norvegicus [6]
  Decrease: 50%
Rattus norvegicus [3]
  minimal effective dose: > 10 mg/kg
Rattus norvegicus [4]
  minimal effective dose: 1 mg/kg
Rattus norvegicus [7]
  Increase: 33.5%
Estrogen receptor
  IC50: 250 nM

## COC(=O)c1ccc(-c2sc3cc(O)ccc3c2C(=O)c2ccc(OCCN3CCCCC3)cc2)cc1
Rattus norvegicus [1]
  ED50: 3.8 mg/kg
Rattus norvegicus [8]
  Decrease: 23.8%
Rattus norvegicus [9]
  Decrease: 42.1%
Rattus norvegicus [6]
  Decrease: 56.1%
Rattus norvegicus [3]
  minimal effective dose: 10 mg/kg
Rattus norvegicus [4]
  minimal effective dose: 1 mg/kg
Rattus norvegicus [10]
  Eosinophil peroxidase activity (Vmax): 13.2
Rattus norvegicus [7]
  Increase: 37.2%

## O=C(c1ccc(OCCN2CCCCC2)cc1)c1c(-c2cccc3ccccc23)sc2cc(O)ccc12
Rattus norvegicus [1]
  ED50: 0.5 mg/kg
Rattus norvegicus [5]
  Decrease: 40.1%
Rattus norvegicus [2]
  Decrease: 53.9%
Rattus norvegicus [6]
  Decrease: 67.8%
Rattus norvegicus [3]
  minimal effective dose: > 10 mg/kg
Rattus norvegicus [4]
  minimal effective dose: > 10 mg/kg
Estrogen receptor
  IC50: 0.8 nM

## CCc1sc2cc(O)ccc2c1C(=O)c1ccc(OCCN2CCCCC2)cc1
Rattus norvegicus [5]
  Decrease: 4.4%
Rattus norvegicus [2]
  Decrease: 26.5%
Rattus norvegicus [6]
  Decrease: 31.1%
Rattus norvegicus [3]
  minimal effective dose: > 10 mg/kg
Rattus norvegicus [4]
  minimal effective dose: 10 mg/kg
Rattus norvegicus [7]
  Increase: 55.03%

## Cc1sc2cc(O)ccc2c1C(=O)c1ccc(OCCN2CCCCC2)cc1
Rattus norvegicus [1]
  ED50: 1.8 mg/kg
Rattus norvegicus [5]
  Decrease: 8.3%
Rattus norvegicus [2]
  Decrease: 53.8%
Rattus norvegicus [6]
  Decrease: 62.9%
Rattus norvegicus [3]
  minimal effective dose: > 10 mg/kg
Rattus norvegicus [4]
  minimal effective dose: > 10 mg/kg

## O=C(c1ccc(OCCN2CCCCC2)cc1)c1c(-c2cc[n+]([O-])cc2)sc2cc(O)ccc12
Rattus norvegicus [1]
  ED50: > 10 mg/kg
Rattus norvegicus [5]
  Decrease: -16.6%
Rattus norvegicus [2]
  Decrease: 1.8%
Rattus norvegicus [6]
  Decrease: 42.6%
Rattus norvegicus [3]
  minimal effective dose: > 10 mg/kg
Rattus norvegicus [4]
  minimal effective dose: > 10 mg/kg
Estrogen receptor
  IC50: 100 nM

## O=C(c1ccc(OCCN2CCCCC2)cc1)c1c(-c2ccc(-c3ccccc3)cc2)sc2cc(O)ccc12
Rattus norvegicus [1]
  ED50: 2.4 mg/kg
Rattus norvegicus [8]
  Decrease: 12.9%
Rattus norvegicus [9]
  Decrease: 37%
Rattus norvegicus [6]
  Decrease: 68.5%
Rattus norvegicus [3]
  minimal effective dose: 1 mg/kg
Rattus norvegicus [4]
  minimal effective dose: 0.1 mg/kg
Rattus norvegicus [10]
  Eosinophil peroxidase activity (Vmax): 25.4
Rattus norvegicus [7]
  Increase: 50.3%
Estrogen receptor
  IC50: 100 nM

## Cl.O=C(c1ccc(OCCN2CCCCC2)cc1)c1c(-c2ccc(F)cc2)sc2cc(O)ccc12
Rattus norvegicus [1]
  ED50: 1.4 mg/kg
Rattus norvegicus [8]
  Decrease: 20.6%
Rattus norvegicus [9]
  Decrease: 46%
Rattus norvegicus [6]
  Decrease: 71.9%
Rattus norvegicus [3]
  minimal effective dose: > 10 mg/kg
Rattus norvegicus [4]
  minimal effective dose: 1 mg/kg
Rattus norvegicus [7]
  Increase: 50.2%
Estrogen receptor
  IC50: 2.3 nM

## COc1ccc(-c2sc3cc(OC)ccc3c2C(=O)c2ccc(OCCN3CCCCC3)cc2)cc1.Cl
Rattus norvegicus [1]
  ED50: < 0.1 mg/kg
Rattus norvegicus [8]
  Decrease: 62.2%
Rattus norvegicus [9]
  Decrease: 78%
Rattus norvegicus [6]
  Decrease: 68.5%
Rattus norvegicus [3]
  minimal effective dose: > 10 mg/kg
Rattus norvegicus [4]
  minimal effective dose: 0.1 mg/kg
Rattus norvegicus [7]
  Increase: 57.3%
Estrogen receptor
  IC50: 300 nM

## CSc1ccc(-c2sc3cc(O)ccc3c2C(=O)c2ccc(OCCN3CCCCC3)cc2)cc1
Rattus norvegicus [1]
  ED50: 0.9 mg/kg
Rattus norvegicus [8]
  Decrease: 27.7%
Rattus norvegicus [9]
  Decrease: 51.5%
Rattus norvegicus [6]
  Decrease: 75.3%
Rattus norvegicus [3]
  minimal effective dose: 1 mg/kg
Rattus norvegicus [4]
  minimal effective dose: 1 mg/kg
Rattus norvegicus [10]
  Eosinophil peroxidase activity (Vmax): 37.5
Rattus norvegicus [7]
  Increase: 50.2%

## Cl.O=C(c1ccc(OCCN2CCCCC2)cc1)c1c(-c2ccc(O)cc2)sc2cc(Cl)ccc12
Rattus norvegicus [1]
  ED50: > 10 mg/kg
Rattus norvegicus [8]
  Decrease: -5.1%
Rattus norvegicus [9]
  Decrease: -6.8%
Rattus norvegicus [6]
  Decrease: 37.6%
Rattus norvegicus [3]
  minimal effective dose: > 10 mg/kg
Rattus norvegicus [4]
  minimal effective dose: 10 mg/kg
Rattus norvegicus [7]
  Increase: 49.6%
Estrogen receptor
  IC50: 1000 nM
